One series concerns Klebsiella pneumoniae. Description: Antibacterial activity against Klebsiella pneumoniae after 18 to 22 hrs by […]. In kind it is functional.
The next series relates to Pichia kudriavzevii. Briefly: Antifungal activity against 3 strains of Candida krusei after 24 hrs by […]. The format is functional.
The subject of the next series is Escherichia coli. Description: Antibacterial activity against Escherichia coli after 18 to 22 hrs by […]. In kind it is functional.
Another series concerns Staphylococcus warneri. Briefly: Antibacterial activity against Staphylococcus warneri after 18 to 22 hrs by […]. In kind it is functional.
The subject of another series is Enterococcus faecalis. Briefly: Antibacterial activity against Enterococcus faecalis after 18 to 22 hrs by […]. The format is functional.
The subject of a further series is Klebsiella aerogenes. Description: Antibacterial activity against Enterobacter aerogenes after 18 to 22 hrs by […]. The format is functional.
A further series concerns Proteus vulgaris. Description: Antibacterial activity against Proteus vulgaris after 18 to 22 hrs by […]. In kind it is functional.
In another series the test system is [Candida] sake. Briefly: Antifungal activity against 2 strains of Candida sake after 24 hrs by […]. In kind it is functional. The conditions noted are these: Fermentozyma sake.
The next series concerns Nakaseomyces glabratus. Description: Antifungal activity against 4 strains of Candida glabrata after 24 hrs by […]. In kind it is functional.
The next series deals with Streptococcus pyogenes. Briefly: Antibacterial activity against Streptococcus pyogenes after 18 to 22 hrs by […]. The format is functional.
The test system of a further series is Staphylococcus aureus. Description: Antibacterial activity against Staphylococcus aureus after 18 to 22 hrs by […]. The format is functional.
The subject of a further series is Candida parapsilosis. Briefly: Antifungal activity against 4 strains of Candida parapsilosis after 24 hrs by […]. The format is functional. The conditions noted are these: Lodderomyces parapsilosis.
Another series has as its system Candida tropicalis. Description: Antifungal activity against 4 strains of Candida tropicalis after 24 hrs by […]. The format is functional.
The test system of a further series is Candida albicans. Briefly: Antifungal activity against 10 strains of Candida albicans after 24 hrs by […]. The format is functional.
The nature of series [1]: Antiproliferative activity against human Hep2 cells assessed as cell survival fraction at 10 ug/mL after 24 hrs by MTT assay. In kind it is cell-based. The following applies: HEp-2 cells, read-out: Survival. The gist of the method: (§1)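 Hep2 (human laryngeal carcinoma) cells maintained in DMEM + 10% FBS + 1% pen/strep, 37 °C, 5% CO2. Seeded in triplicate at 1 × 10^5/well in serum-free medium and exposed 24 h at 37 °C to six compound concentrations (100–0.05). DMSO stock diluted in medium, final DMSO ≤0.5%. MTT reagent added for 2 h at 37 °C, then detergent for 2 h at RT in the dark. Read as OD550 minus OD650.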
For orientation: Tetrazolium assays rely on reduction of a dye to a coloured formazan, in cell work by metabolically active cells.

Series [2] in a line: Cytotoxicity against human Hep2 cells assessed as cell survival fraction at 0.5 ug/mL after 24 hrs by trypan blue exclusion method. The format is cell-based. The following applies: HEp-2 cells, read-out: Survival. In outline: (§2)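 Hep2 cells grown in DMEM + 10% FBS + 1% pen/strep at 37 °C, 5% CO2, used at 60–70% confluency. Exponential-phase cells (1 × 10^5/mL) incubated 24 h with six concentrations (100–0.05), final DMSO ≤0.5%. Controls were cells alone or cells + DMSO, with 1 mM sodium nitroprusside as positive control. Cells scraped off, mixed 1:1 with 0.4% trypan blue and counted on a hemocytometer by two operators. Blue cells were scored dead; results given as % viable cells.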

Series [3] is described as follows: Antiproliferative activity against human Hep2 cells assessed as cell survival fraction at 0.05 ug/mL after 24 hrs by MTT assay. The following applies: HEp-2 cells, read-out: Survival. In kind it is cell-based. The gist of the method: as §1
The nature of series [4]: Cytotoxicity against human Hep2 cells assessed as cell survival fraction at 100 ug/mL after 24 hrs by trypan blue exclusion method. The format is cell-based. The following applies: HEp-2 cells, read-out: Survival. In outline:
as §2

The nature of series [5]: Cytotoxicity against human Hep2 cells assessed as cell survival fraction at 0.05 ug/mL after 24 hrs by trypan blue exclusion method. The following applies: HEp-2 cells, read-out: Survival. In kind it is cell-based. The gist of the method: as §2
The nature of series [6]: Antiproliferative activity against human Hep2 cells assessed as cell survival fraction at 50 ug/mL after 24 hrs by MTT assay. The format is cell-based. The following applies: HEp-2 cells, read-out: Survival. The gist of the method:
as §1

The nature of series [7]: Antiproliferative activity against human Hep2 cells assessed as cell survival fraction at 0.5 ug/mL after 24 hrs by MTT assay. The format is cell-based. The following applies: HEp-2 cells, read-out: Survival. The gist of the method: as §1
Series [8] deals with HEp-2. Description: Antiproliferative activity against human Hep2 cells assessed as cell survival fraction after 24 hrs by MTT assay. The format is cell-based. The following applies: HEp-2, 24 h. The gist of the method:
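Hep2 laryngeal carcinoma cells seeded in triplicate at 1 × 10^5/well in serum-free DMEM. Exposed 24 h at 37 °C, 5% CO2, to six concentrations ([…]); DMSO ≤0.5%. MTT reagent added for 2 h at 37 °C, then detergent for 2 h at room temperature in the dark. OD550 minus OD650 read. EC50 from ≥3 independent experiments.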

The nature of series [9]: Antiproliferative activity against human Hep2 cells assessed as cell survival fraction at 5 ug/mL after 24 hrs by MTT assay. In kind it is cell-based. The following applies: HEp-2 cells, read-out: Survival. In outline:
as §1

For series [10], the system named is HEp-2. Briefly: Cytotoxicity against human Hep2 cells assessed as cell survival fraction after 24 hrs by trypan blue exclusion method. The format is cell-based. The conditions noted are these: HEp-2, 24 h. The gist of the method: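 Hep2 cells in DMEM with 10% FBS and 1% penicillin-streptomycin, at 37 °C, 5% CO2, grown to 60–70% confluency. Seeded at 1 × 10^5/mL and exposed 24 h to six concentrations ([…]); DMSO ≤0.5%. Controls were cells alone, cells with DMSO, and 1 mM nitroprusside. Scraped cells mixed 1:1 with 0.4% trypan blue; blue cells counted as dead by hemocytometer, two operators. EC50 from ≥3 independent experiments.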

A short description of series [11]: Antiproliferative activity against human Hep2 cells assessed as cell survival fraction at 100 ug/mL after 24 hrs by MTT assay. The format is cell-based. The conditions noted are these: HEp-2 cells, read-out: Survival. In outline:
as §1

A short description of series [12]: Cytotoxicity against human Hep2 cells assessed as cell survival fraction at 5 ug/mL after 24 hrs by trypan blue exclusion method. The format is cell-based. The following applies: HEp-2 cells, read-out: Survival. The gist of the method:
as §2

Series [13] is described as follows: Cytotoxicity against human Hep2 cells assessed as cell survival fraction at 50 ug/mL after 24 hrs by trypan blue exclusion method. In kind it is cell-based. The conditions noted are these: HEp-2 cells, read-out: Survival. The gist of the method:
as §2

Series [14] is described as follows: Cytotoxicity against human Hep2 cells assessed as cell survival fraction at 10 ug/mL after 24 hrs by trypan blue exclusion method. The format is cell-based. The following applies: HEp-2 cells, read-out: Survival. The gist of the method: as §2

≈ marks a conversion by molar mass, not a printed value.

By MIC is commonly meant the least concentration at which growth counts as inhibited. A lower MIC goes with greater potency. By EC50 is commonly meant the concentration at which the effect is half-maximal.

As to `Ic1ccc(-c2csc(N/N=C/c3ccc4c(c3)OCO4)n2)cc1`, the MIC against Klebsiella pneumoniae was more than 128 µg/mL; against Pichia kudriavzevii, 2 µg/mL (≈ 4.45 µM); with Escherichia coli it was more than 128 µg/mL; against Staphylococcus warneri, 32 µg/mL (≈ 71.2 µM); against Enterococcus faecalis, 32 µg/mL (≈ 71.2 µM); with Klebsiella aerogenes, more than 128 µg/mL. The MIC against Proteus vulgaris is more than 128 µg/mL; in [Candida] sake, 4 µg/mL (≈ 8.9 µM); in the series with Nakaseomyces glabratus, 4 µg/mL (≈ 8.9 µM); against Streptococcus pyogenes, more than 128 µg/mL; in the series with Staphylococcus aureus, 32 µg/mL (≈ 71.2 µM); against Candida parapsilosis, 2 µg/mL (≈ 4.45 µM). The MIC with Candida tropicalis and in the series with Candida albicans was 2 µg/mL (≈ 4.45 µM) in each case.
Take `C/C(=N\Nc1nc(-c2ccc(I)cc2)cs1)c1ccc2ccccc2c1`: the MIC against Klebsiella pneumoniae amounted to 16 µg/mL (≈ 34.1 µM); against Pichia kudriavzevii it was 64 µg/mL (≈ 136 µM); in the series on Escherichia coli, 16 µg/mL (≈ 34.1 µM); in the series with Staphylococcus warneri it was 4 µg/mL (≈ 8.52 µM); against Enterococcus faecalis, 4 µg/mL (≈ 8.52 µM); against Klebsiella aerogenes it was 16 µg/mL (≈ 34.1 µM). Also, the MIC in the series with Proteus vulgaris is 16 µg/mL (≈ 34.1 µM); in series [Candida] sake, 64 µg/mL (≈ 136 µM); with Nakaseomyces glabratus it was 4 µg/mL (≈ 8.52 µM); with Streptococcus pyogenes, 8 µg/mL (≈ 17 µM); with Staphylococcus aureus, 8 µg/mL (≈ 17 µM); against Candida parapsilosis it was 2 µg/mL (≈ 4.26 µM). Also, the MIC against Candida tropicalis and in the series with Candida albicans was 2 µg/mL (≈ 4.26 µM) in each case.
For `C/C(=N\Nc1nc(-c2ccc(I)cc2)cs1)c1cc2ccccc2oc1=O`, the MIC against Klebsiella pneumoniae was more than 128 µg/mL; in the series with Pichia kudriavzevii, 2 µg/mL (≈ 4.1 µM); against Escherichia coli it was 16 µg/mL (≈ 32.8 µM); in the series on Staphylococcus warneri, 4 µg/mL (≈ 8.21 µM); in the series with Enterococcus faecalis, 8 µg/mL (≈ 16.4 µM); in the series with Klebsiella aerogenes it was more than 128 µg/mL. The minimal inhibitory concentration (MIC) in the series on Proteus vulgaris was more than 128 µg/mL; in series [Candida] sake it was 4 µg/mL (≈ 8.21 µM); against Nakaseomyces glabratus it was 4 µg/mL (≈ 8.21 µM); against Streptococcus pyogenes, 4 µg/mL (≈ 8.21 µM); in the series with Staphylococcus aureus, 32 µg/mL (≈ 65.7 µM); against Candida parapsilosis it was 2 µg/mL (≈ 4.1 µM). Further, the MIC with Candida tropicalis and against Candida albicans was 2 µg/mL (≈ 4.1 µM) in each case.
Regarding `Clc1ccccc1C(c1ccccc1)(c1ccccc1)n1ccnc1` [CLOTRIMAZOLE], the viability at 24 h, 10 ug/mL in series [1] was determined as 70%; in series [14] it was 68%. Moreover, the MIC against Pichia kudriavzevii came to 2 µg/mL (≈ 5.8 µM); in series [Candida] sake, 2 µg/mL (≈ 5.8 µM); against Nakaseomyces glabratus, 0.25 µg/mL (≈ 0.725 µM); in the series on Candida parapsilosis, 0.5 µg/mL (≈ 1.45 µM); with Candida tropicalis, 1 µg/mL (≈ 2.9 µM); against Candida albicans, 2 µg/mL (≈ 5.8 µM). In addition, the viability at 24 h, 0.5 ug/mL in series [2] was determined as 87%; in series [7], 85%. Besides, the viability at 24 h, 0.05 ug/mL in [3] and in [5] was 100% throughout. Also, the figures for the viability at 24 h, 100 ug/mL in series [4] and in series [11] were 10% and 20%, respectively. In addition, the viability at 24 h, 50 ug/mL came to 32% in series [6] and 20% in series [13]. In addition, the EC50 with HEp-2 [8] was 48 µg/mL (≈ 139 µM); in the series on HEp-2 [10], 40 µg/mL (≈ 116 µM). The viability at 24 h, 5 ug/mL turned out to be 82% in series [9] and 70% in series [12].

The record behind these values is ChEMBL document CHEMBL2034842, “Synthesis, anti-Candida activity, and cytotoxicity of new (4-(4-iodophenyl)thiazol-2-yl)hydrazine derivatives” (Eur J Med Chem, 2012).
